# Test results as given in PubChem BioAssay AID588843 (Broad Institute, 2011).
# Inconclusive results are not listed. Calls of active or inactive are those of the source. No rule for the calls is given here.
# Tested on: ldlA CHO mSR-BI C384S, [3H]cholesterol efflux to HDL
# Assay: HDL-directed free cholesterol efflux, C384S receptor cells – cell-based, ldlA CHO, [3H]cholesterol, single point, dry powder, mechanism study for SR-BI HDL uptake inhibitor project (AID 588843)
# Settings: not given
# How it was run: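 Assay system: Cys384S SR-BI ldlA CHO cells | Medium: HEPES-buffered medium with 0.5% FAF-BSA | Dosing: Test compound with 0.5% DMSO final in well | Schedule: 2-day [3H]cholesterol labelling, 1% FAF-BSA equilibration, 1-h pre-exposure, 2-h efflux | Detection: Liquid scintillation counting of [3H]cholesterol in medium and cells | Read-out basis: % [3H]cholesterol effluxed to medium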
row,Compound,outcome
1,CCOC(=O)N1CCC(NC(=O)c2ccc3c(c2)N(Cc2ccc(F)cc2)CCS3)CC1,active
2,O=C(Nc1ccc(-c2nc3cc(NC(=O)c4ccc(NC(=O)c5cccc6ccccc56)cc4)ccc3[nH]2)cc1)c1ccc(NC(=O)c2cccc3ccccc23)cc1,active

# Same assay, conditions: at 1 µM; stronger effect = lower value
row,Compound,cholesterol efflux
1,CC(C)OCCCNC(=O)c1ccc(C2SCC(=O)N2Cc2ccco2)cc1 (centres undefined),18.9% (inactive)
2,CCOc1ccccc1/C=C/c1onc(C)c1S(=O)(=O)N1CCC(C(=O)NC(C)(C)C)CC1,7.29%
3,COc1ccc(OC)c(CCNC(=O)c2ccc3c(c2)N(Cc2ccc(F)cc2)CCS3)c1,16.9% (inactive)
4,O=C(Nc1cc(C(F)(F)F)ccc1Cl)c1ccccc1NS(=O)(=O)c1ccc(Cl)cc1,21.7% (inactive)
5,Cc1cc(C(=O)C(C)OC(=O)C2=NNC(=O)CC2)c(C)n1-c1ccc(OC(F)F)cc1 (centres undefined),16.5% (inactive)
6,COc1cccc(-c2csc(N3CCN(C(=S)Nc4cccc(Cl)c4)CC3)n2)c1,16.6% (inactive)
7,O=C(Nc1ccc(-c2nc3ccc(NC(=O)c4ccccc4)cc3[nH]2)cc1)c1ccccc1,11.7%
8,Cc1ccc(-c2nnc(N3CCC(C)CC3)c3ccccc23)cc1C,20.5% (inactive)
9,O=C(Nc1cc(Cl)ccc1Cl)c1cc(Br)ccc1NS(=O)(=O)c1ccc(Cl)c([N+](=O)[O-])c1,20.5% (inactive)
10,CCn1c(COc2c(C)cccc2C)nnc1SCC(=O)N1CCN(c2ccccc2)CC1,17.1% (inactive)
11,COc1ccc([C@H]2CC(=O)C=C(c3cccc4c3sc3ccccc34)C2)cc1OC,18.7% (inactive)
12,O=C(Nc1ccc(-c2nc3cc(NC(=O)c4ccccc4Cl)ccc3o2)cc1)c1ccccc1Cl,5.15%
13,Cc1cc(C)c2c(c1)NC(c1cc3c(cc1Br)OCO3)C1CC=CC21 (centres undefined),19% (inactive)
14,O=C(Nc1cccc(NC(=O)c2cc([N+](=O)[O-])ccc2Cl)n1)c1cc([N+](=O)[O-])ccc1Cl,14.2%
15,CCOc1ccc(NC(=O)CN2CCN(CC(=O)Nc3cc(OC)cc(OC)c3)CC2)cc1,17.9% (inactive)
16,CCC(=O)N1CCc2cc(-c3csc(NC(=O)c4ccco4)n3)ccc21,9.04%
17,O=C(Nc1ccc(Cl)cc1C(=O)c1ccc(Cl)cc1)c1cc(Br)ccc1NS(=O)(=O)c1ccc(Cl)cc1,21.7% (inactive)
18,O=C(Nc1ccc(-c2nc3cc(NC(=O)c4ccccc4[N+](=O)[O-])ccc3o2)cc1)c1ccccc1[N+](=O)[O-],5.43%
19,Cc1ccc2oc(-c3cccc(NC(=O)c4cc(-n5cnnc5)ccc4Cl)c3)nc2c1,19.7% (inactive)
20,COC(=O)c1cn(C(=O)c2cccc3ccccc23)c2ccccc12,19.2% (inactive)
21,Cc1cc(SC(C)C(=O)Nc2ncc(Cl)cc2Cl)nc2ccccc12 (centres undefined),15.5%
22,Cc1cc(C)n(CC(=O)NC2CCCc3c2cnn3-c2ccc(C)c(C)c2)n1 (centres undefined),17.2% (inactive)
23,COc1ccc(-c2nnn(CC(=O)N(C3CCCCC3)C(C)C(=O)NC3CCCC3)n2)cc1OC (centres undefined),14.2%
24,CC(OC(=O)c1cccc(NS(C)(=O)=O)c1)C(=O)Nc1ccc(N2CCOCC2)cc1 (centres undefined),10.3%
25,Cc1ccccc1NC(=O)NCC1CCN(c2ccc(S(=O)(=O)N3CCOCC3)cc2)CC1,18.4% (inactive)
26,N#Cc1sc2nc(C3CC3)cc(-c3ccc(Cl)cc3)c2c1N,14.7%
27,O=C(Nc1ccccc1Cl)c1ccccc1NS(=O)(=O)c1ccccc1,21% (inactive)

# Same assay, conditions: measured here: second test run; at 1 µM; stronger effect = lower value
row,Compound,cholesterol efflux
1,CCOC(=O)N1CCC(NC(=O)c2ccc3c(c2)N(Cc2ccc(F)cc2)CCS3)CC1,7.46%
2,O=C(Nc1ccc(-c2nc3cc(NC(=O)c4ccc(NC(=O)c5cccc6ccccc56)cc4)ccc3[nH]2)cc1)c1ccc(NC(=O)c2cccc3ccccc23)cc1,7.85%
3,CCC(=O)N1CCc2cc(-c3csc(NC(=O)c4ccco4)n3)ccc21,7.93%
4,O=C(Nc1ccc(-c2nc3cc(NC(=O)c4ccccc4[N+](=O)[O-])ccc3o2)cc1)c1ccccc1[N+](=O)[O-],3.07%
5,COc1ccc(-c2nnn(CC(=O)N(C3CCCCC3)C(C)C(=O)NC3CCCC3)n2)cc1OC (centres undefined),7.04%
